# Compound activity as filed in PubChem BioAssay.
# TNAP inh no acc = blocks human TNAP activity with no phosphate acceptor present | actives 0.26% (n = 200,000) | P05186 | inhibition, % at 20 µM | purified TNAP, CDP-star luminescence, 30 min;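 active = tissue-nonspecific alkaline phosphatase inhibition above about 50% at 20 µM in the single-dose screen, limit read from the data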;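 note: 0% = DMSO negative control and 100% = EDTA positive control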
# Target sequence (P05186 whole entry, looked up): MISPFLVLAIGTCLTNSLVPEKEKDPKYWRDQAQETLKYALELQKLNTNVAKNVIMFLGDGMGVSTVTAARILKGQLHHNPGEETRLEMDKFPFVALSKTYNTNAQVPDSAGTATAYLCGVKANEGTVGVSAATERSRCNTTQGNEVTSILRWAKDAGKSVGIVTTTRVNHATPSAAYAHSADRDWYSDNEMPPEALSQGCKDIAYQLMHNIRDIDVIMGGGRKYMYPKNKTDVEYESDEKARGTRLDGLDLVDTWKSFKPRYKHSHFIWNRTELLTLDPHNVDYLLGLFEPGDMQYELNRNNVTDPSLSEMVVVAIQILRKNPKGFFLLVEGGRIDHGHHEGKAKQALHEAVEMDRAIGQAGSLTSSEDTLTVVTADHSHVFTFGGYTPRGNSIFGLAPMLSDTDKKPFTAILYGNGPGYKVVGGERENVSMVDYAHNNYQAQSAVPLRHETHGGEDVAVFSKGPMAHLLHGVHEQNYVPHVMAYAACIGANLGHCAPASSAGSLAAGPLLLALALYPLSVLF
# TNAP inh hi DEA = inhibitors of human TNAP at high phosphate acceptor concentration; inhibition, % at 20 µM; P05186; AID 1135; actives 0.03% (n = 200,000); purified TNAP, CDP-star luminescence, 1 M DEA;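 active = over 50% inhibition of tissue-nonspecific alkaline phosphatase at 20 µM in the single-dose screen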;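 note: plate controls were DMSO wells for no effect and EDTA-quenched wells as full inhibition for full effect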
# PMI act satM6P = PMI (human) activation, high substrate; P34949; coupled PMI enzyme assay, resazurin fluorescence, 20 min; active compounds read high; 1 = untreated enzyme, 0 = substrate-free blank; activation factor at 20 µM; actives 0.34% (n = 190,000);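 active = activation factor of 2 or more at 20 µM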
#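 Test system: human phosphomannose isomerase with PGI, G6PDH, diaphorase coupling enzymes / Doses: 20 µM compound, 1% DMSO / Times: enzyme reaction with compound 20 min at room temperature / Measured by: Diaphorase-driven resazurin-to-resorufin fluorescence, excitation 544, emission 590 nm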
# PMI act = increases human mannose-6-phosphate isomerase activity; P34949; purified human PMI, coupled resazurin fluorescence, 20 min; active compounds read high; 1 = vehicle control, 0 substrate-free wells; activation factor at 20 µM; actives 0.005% (n = 190,000); AID 1214;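 active = activation factor of 2 or more at 20 µM, relative to plate controls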
# TNAP act hi DEA = activators of human TNAP at high phosphate acceptor concentration; activation factor at 20 µM; P05186; 200,000 tested, under 10 active; purified TNAP, CDP-star luminescence, 1 M DEA, 30 min; active compounds read high; 0 = EDTA background, 1 = DMSO-only activity;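 active = activation factor at least 2 at 20 µM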
#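 system = human TNAP | amount = enzyme diluted 1/800 final | reagent = 100 µM CDP-star substrate | signal = luminescent substrate turnover signal | dosing = one dose, 20 µM | benchmarks = EDTA negative control, DMSO positive control | measure = activation factor | timing = 30 min reaction, room temperature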
# Starred values were filed as active, the others as inactive; i = inactive; . = no result shown. An excerpt weighted towards active compounds, which were near 0.6% of everything screened.
SMILES,TNAP inh no acc,TNAP inh hi DEA,PMI act satM6P,PMI act,TNAP act hi DEA
O=C(c1cc2ccccc2o1)N1CCC(N2CCC(C(=O)N3CCCC3)CC2)CC1,-16.0,-9.7,0.9,1,1.1
CCN(CC)c1ccc(CN2CCC(C(=O)NCc3ccc(C)cc3)CC2)cc1,-60.5,-10.2,.,.,1.1
COc1ccc2[nH]cc(C(=O)CNc3nc(C)cs3)c2c1,55.5*,-7.6,1,1,1.1
COc1ccc(/C(C)=N/Nc2ccc(C(=O)O)cc2)cc1OC,-14.1,4.2,2.5*,1.8,1
Cn1cc(CN2CCC[C@H]2CO)c(-c2cccc(Cl)c2)n1,-12.1,-8.0,1,1,1.1
Cc1c(Cl)cccc1NC(=O)COC(=O)c1c2c(nc3ccccc13)CCN(Cc1ccccc1)C2,-8.6,-3.5,0.9,0.9,1
CC(C)/C=C/C(=O)N1CCC(N2CCC(C(=O)N3CCOCC3)CC2)CC1,-13.5,-4.7,1,0.9,1
COc1cc(/C=N/NC(=O)c2ccccc2)ccc1O,-8.6,-1.6,1.1,1.1,1
Cc1[nH]c2ccccc2c1/C=N/Nc1ccc(F)cc1F,-24.1,1.5,2.1*,1.5,1
CC(C)Cc1cc(C(=O)N2CCC(N3CCC(C(=O)NC4CC4)CC3)CC2)n[nH]1,92.1*,-8.1,1,1.1,1.1
Cc1ccc2nc3ccc(N4CCCCCCC4)nn3c(=O)c2c1,3.3,-6.0,1,1,1.1
COc1ccc(C2NC(=O)c3sc(=S)n(-c4ccccc4)c3N2)cc1 (stereo unspecified),-4.0,-3.9,1.5,1.3,1
O=C(C1=C[C@@H]2[C@H]3C(=O)N(c4cccc(Cl)c4)C(=O)[C@H]3[C@@H](C(=O)c3ccc(Cl)cc3)N2C=C1)c1ccccc1,3.3,-4.0,2.2*,1.5,1
COc1ccc(S(=O)(=O)N2CCC(C(=O)NCc3cccs3)CC2)cc1,-14.3,-6.5,1,1,1.1
Cc1ccsc1/C=N/NC(=O)CC(=O)NCC(C)C,-5.2,1.6,1,1,1
C/C(=N\NC(N)=O)c1ccc(-n2ccnc2)cc1,-0.9,-3.7,1.1,1.1,1
COc1ccc(CC(=O)NNC(=O)CSc2nc(C)c(C)c(=O)[nH]2)cc1,16.0,-4.1,1,1,1
O=Cc1c(Sc2ccccc2)nc2ccccn2c1=O,2.0,-3.2,1.1,1,1
O=C(CCN1C(=O)C2C3C=CC(C3)C2C1=O)NCCN1CCCc2ccccc21 (stereo unspecified),0.6,0.4,2.1*,1.5,1
COC(=O)c1ccc(CO/N=C/c2ccc(OC)cc2)o1,-11.2,-2.7,1,0.9,1
CC(C)Cc1cc(C(=O)N2CCC(N3CCC(C(=O)N4CCCC4)CC3)CC2)n[nH]1,86.8*,-5.7,1,1,1.1
COCCCn1c(SCC(=O)Nc2cccc(C(=O)OC)c2)nnc1-c1ccncc1,-4.3,-0.7,0.9,0.9,1
CC(On1c(-c2ccccc2)nc2ccc(Cl)cc21)C(=O)O (stereo unspecified),-5.4,1.0,1.1,1.1,1
Oc1oc(C=Nc2ccc(F)cc2F)c2ccccc12,-14.5,-4.7,2.3*,1.8,1
Nc1[nH][nH]c(=O)c1N=Nc1cccc(Cl)c1,-32.4,-0.4,1,1,1
SMILES,TNAP inh no acc,TNAP inh hi DEA,PMI act satM6P,PMI act,TNAP act hi DEA
COc1cc(C(c2c(C)[nH][nH]c2=O)c2c(C)[nH][nH]c2=O)ccc1OC(C)C,81.8*,87.1*,0.7,0.8,0.1
CCCCCC(=O)N/N=C(\C)c1ccccn1,-10.2,-0.6,0.9,0.8,1
CCOC(=O)C1(C)/C(=N/Nc2ccccc2Cl)C(=O)C(=O)N1c1ccccc1 (stereo unspecified),18.9,6.2,2.1*,1.6,0.9
COC(=O)c1cc(C(=O)OC)[nH]n1,23.3,9.4,1.1,1.2,0.9
Cc1cc(C)c2c(c1)[C@@H]1C=CC[C@@H]1[C@H](c1ccc(S(=O)(=O)N3CCOCC3)cc1)N2,-8.7,1.1,2.2*,1.5,1
Nc1cc(=O)[nH]n1C1CCCCC1,-8.0,-5.3,1,1,1.1
O=C(Cc1ccccc1)c1c[nH]c(C(=O)NC2CCCC2)c1,-12.0,-1.5,1,1.1,1
COCCCNC(=S)NNC(=O)c1ccc(S(=O)(=O)N2CCC(C)CC2)cc1,-92.1,-4.0,1.1,1,1
COC(=O)c1n[nH]c2ccccc12,55.3*,-7.7,1,1.1,1.1
CCCOC(=O)C(=O)NNc1ccccc1,4.8,3.3,2.9*,1.9,1
CCSc1ncc(/C=N/Nc2ccc(F)cc2)n1C,6.1,0.2,2*,1.2,1
COc1cc(/C=C2/CCC/C(=C\c3cc(O)c(OC)c(Cl)c3)C2=O)cc(Cl)c1O,51.8*,53.4*,0.6,0.9,0.5
CCCCOC(=O)Nc1nnc(Cc2ccc(Cl)cc2)s1,-23.2,-1.2,1.1,1.1,1
O=S(=O)(Nc1ccc(N=Nc2ccc(O)c3ccccc23)cc1)c1ccccc1,53.3*,49.3,0.8,0.9,0.5
Cc1cccc(C)c1N=Cc1c(C(F)(F)F)[nH][nH]c1=O,-20.6,-1.5,1,1.1,1
CC(C)(C)NC(=O)COc1ccc(-c2ccccc2)cc1,-13.3,-2.2,1,1,1
COc1cccc2[nH]c3c(Cl)ncnc3c12,-2.6,-3.6,1,0.9,1
CCOc1cc(NC(=S)NCC2CCCO2)c(OCC)cc1NC(=O)c1cccc(F)c1 (stereo unspecified),-3.5,0.7,0.5,0.8,1
C=CCNc1nc(=S)[nH]c2cc(OC)c(OC)cc12,-8.2,0.3,1,1,1
CSc1ncc(CO)n1Cc1ccccc1,-17.8,-4.9,1.1,1.1,1
O=[N+]([O-])c1cccnc1N1CCC(c2cc(-c3ccc(Cl)cc3Cl)n[nH]2)CC1,78.9*,-0.1,0.8,0.7,1
Cc1ccc2c(c1)Oc1ccccc1C=C2C(=O)O,-8.5,-5.0,1,1,1.1
C/C(=N\NC(=O)c1cccc(N/N=C(\C)c2cc(O)ccc2O)c1)c1cc(O)ccc1O,75.9*,0.7,3*,1.8,1
NS(=O)(=O)c1cccnc1Nc1cccc(Cl)c1Cl,28.9,50.3*,0.8,0.8,0.5
O=C(O)c1cc(-c2ccc3c(c2)OCCO3)n[nH]1,57.6*,-6.6,1,1,1.1
Cc1cc(C)c2nc(-c3ccccn3)cc(C(=O)n3cccn3)c2c1,0.6,-0.7,1.1,1.1,1
CN(C)CCN1C(=O)NC(C)(c2ccc([N+](=O)[O-])cc2)C1=O (stereo unspecified),-1.5,-0.4,0.9,0.9,1
